The text below walks through data of ChEMBL document CHEMBL3044755, “5-Methyl-1,2,3-thiadiazoles synthesized via ugi reaction and their fungicidal and antiviral activities” (J Agric Food Chem, 2010).

What all share (assay type): functional
The subject of experiment [1] is Mycosphaerella arachidis. Kind of experiment: Fungicidal activity against Mycosphaerella arachidis at 50 ug/ml by growth inhibition method. As to conditions: read-out: GI. The method, boiled down:
(§1)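 Mycelial growth inhibition on potato dextrose agar. The panel covered Alternaria solani, Botrytis cinerea, Cercospora arachidicola, C. beticola, Colletotrichum lagenarium, Fusarium oxysporum, Gibberella zeae, Puccinia triticina, Phytophthora infestans, Physalospora piricola, Pellicularia sasakii and Rhizoctonia solani.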

Experiment [2] relates to Tobacco mosaic virus. Kind of experiment: In vitro antiviral activity against Tobacco mosaic virus (TMV) infected tobacco leaves at 500 ug/ml.
Experiment [3] deals with Cercospora beticola. Kind of experiment: Fungicidal activity against Cercospora beticola at 50 ug/ml by growth inhibition method. The settings on record: read-out: GI. The essentials:
as §1

Experiment [4] concerns Puccinia triticina. Put plainly: Fungicidal activity against Puccinia triticina at 50 ug/ml by growth inhibition method. As to conditions: read-out: GI. The method, boiled down: as §1
Experiment [5] deals with Colletotrichum lagenaria. Kind of experiment: Fungicidal activity against Colletotrichum lagenaria at 50 ug/ml by growth inhibition method. The settings on record: read-out: GI. The essentials:
as §1

Experiment [6] has as its system Alternaria solani. Put plainly: Fungicidal activity against Alternaria solani at 50 ug/ml by growth inhibition method. The settings on record: read-out: GI. The essentials: as §1
The subject of experiment [7] is Rhizoctonia solani. Kind of experiment: Fungicidal activity against Rhizoctonia solani at 50 ug/ml by growth inhibition method. The settings on record: read-out: GI. The essentials:
as §1

The test system of experiment [8] is Tobacco mosaic virus. Kind of experiment: In vitro antiviral activity against Tobacco mosaic virus (TMV) infected tobacco leaves at 100 ug/ml.
Experiment [9] has as its system Thanatephorus cucumeris. Put plainly: Fungicidal activity against Thanatephorus cucumeris at 50 ug/ml by growth inhibition method. The settings on record: read-out: GI. The essentials: as §1
The subject of experiment [10] is Phytophthora infestans. Put plainly: Fungicidal activity against Phytophthora infestans at 50 ug/ml by growth inhibition method. As to conditions: read-out: GI. The essentials:
as §1

Experiment [11] concerns Botryosphaeria berengeriana. Put plainly: Fungicidal activity against Botryosphaeria berengeriana at 50 ug/ml by growth inhibition method. The settings on record: read-out: GI. The essentials:
as §1

In experiment [12] the test system is Fusarium graminearum. Kind of experiment: Fungicidal activity against Fusarium graminearum at 50 ug/ml by growth inhibition method. The settings on record: read-out: GI. The method, boiled down: as §1

For the compound `Cc1ccc(N(C(=O)c2nnsc2C)C(C(=O)NC2CCCCC2)c2ccc(Cl)cc2)cc1F` (configuration not stated), the inhibition of growth at 50 µg/mL in [1] was found to be 18%; in [3] it was 13%; in [4], 0%; in [5], 0%; in experiment [6], 0%; in experiment [7] it was 22%. For the same compound, the inhibition of growth at 50 µg/mL in experiment [9] came out at 0%; in experiment [10], 6%; in experiment [11] it was 0%; in [12], 0%. This compound also showed an inhibition at 500 µg/mL in [2] of 14%. For the same compound, the inhibition at 100 µg/mL in [8] was determined as 8%.

Consider `Cc1ccc(N(C(=O)c2nnsc2C)C(C(=O)NC2CCCCC2)c2ccccc2Cl)cc1F` (configuration not stated), for which the inhibition of growth at 50 µg/mL stood at 0% in experiment [1]; 0% in experiment [3]; 0% in experiment [4]; 0% in experiment [5]; 0% in [6]; 22% in experiment [7]. Besides, the inhibition of growth at 50 µg/mL in experiment [9] was 0%; in experiment [10] it was 25%; in experiment [11], 0%; in experiment [12] it was 45%. This compound yielded an inhibition at 500 µg/mL in [2] of 53%. In addition, the inhibition at 100 µg/mL in experiment [8] is 16%.

`Cc1ccc(N(C(=O)c2nnsc2C)C(C(=O)NC2CCCCC2)c2cccc(F)c2)cc1F` (configuration not stated): the inhibition of growth at 50 µg/mL is 27% in [1]; 25% in experiment [3]; 0% in experiment [4]; 43% in [5]; 50% in [6]; 2% in [7]. In addition, the inhibition of growth at 50 µg/mL came to 11% in experiment [9], 44% in [10], 8% in [11] and 9% in experiment [12]. Also, the inhibition at 500 µg/mL in experiment [2] was determined as 30%. Moreover, in [8], testing at 100 µg/mL gave an inhibition of 52%.

Turning to `Cc1ccc(N(C(=O)c2nnsc2C)C(C(=O)NC2CCCCC2)c2ccccc2F)cc1F` (configuration not stated), the inhibition of growth at 50 µg/mL in experiment [1] turned out to be 55%; in experiment [3], 25%; in experiment [4], 0%; in experiment [5], 57%; in experiment [6], 63%; in experiment [7] it was 59%. The inhibition of growth at 50 µg/mL in experiment [9] was 0%; in [10] it was 50%; in experiment [11], 0%; in experiment [12] it was 73%. The compound also came in with an inhibition at 500 µg/mL in experiment [2] of 58%. Besides, 100 µg/mL produced 33% inhibition in experiment [8].

As to `Cc1ccc(N(C(=O)c2nnsc2C)C(C(=O)NC2CCCCC2)c2ccc(C(F)(F)F)cc2)cc1F` (configuration not stated), the inhibition of growth at 50 µg/mL amounted to 0% in [1]; 0% in experiment [3]; 0% in [4]; 14% in [5]; 0% in [6]; 22% in experiment [7]. Besides, the inhibition of growth at 50 µg/mL in [9] amounted to 0%; in experiment [10], 0%; in experiment [11], 0%; in experiment [12], 9%. In experiment [2], this compound showed an inhibition at 500 µg/mL of 36%. For the same compound, testing at 100 µg/mL in experiment [8] gave an inhibition of 27%.

Regarding `Cc1ccc(N(C(=O)c2nnsc2C)C(C(=O)NC2CCCCC2)c2cccc(C(F)(F)F)c2)cc1F` (configuration not stated), the inhibition of growth at 50 µg/mL in experiment [1] amounted to 27%; in experiment [3] it was 25%; in experiment [4], 0%; in experiment [5], 29%; in experiment [6], 25%; in experiment [7], 22%. Moreover, the inhibition of growth at 50 µg/mL was determined as 13% in experiment [9], 25% in experiment [10], 0% in experiment [11] and 14% in experiment [12]. In experiment [2], this compound had an inhibition at 500 µg/mL of 72%. Further, the inhibition at 100 µg/mL in [8] stood at 35%.

In the case of `Cc1ccc(N(C(=O)c2nnsc2C)C(C(=O)NC2CCCCC2)c2ccccc2C(F)(F)F)cc1F` (configuration not stated), the inhibition of growth at 50 µg/mL worked out at 0% in experiment [1]; 25% in [3]; 0% in experiment [4]; 14% in [5]; 44% in [6]; 4% in [7]. In addition, the inhibition of growth at 50 µg/mL was 0% in [9], 25% in [10], 0% in [11] and 0% in [12]. For the same compound, 500 µg/mL produced 20% inhibition in experiment [2]. Also, the inhibition at 100 µg/mL in [8] turned out to be 31%.

For `Cc1ccc(C(C(=O)NC2CCCCC2)N(C(=O)c2nnsc2C)c2ccc(C)c(F)c2)cc1` (configuration not stated), the inhibition of growth at 50 µg/mL in experiment [1] was determined as 27%; in experiment [3], 25%; in [4] it was 0%; in [5] it was 14%; in experiment [6], 0%; in [7] it was 2%. Also, the inhibition of growth at 50 µg/mL in [9] stood at 15%; in experiment [10], 25%; in [11], 8%; in [12], 0%. In experiment [2], this compound yielded an inhibition at 500 µg/mL of 53%. In experiment [8], this compound gave an inhibition at 100 µg/mL of 21%.

Consider `Cc1ccc(N(C(=O)c2nnsc2C)C(C(=O)NC2CCCCC2)c2ccccc2C)cc1F` (configuration not stated), for which the inhibition of growth at 50 µg/mL in [1] was found to be 0%; in experiment [3], 25%; in experiment [4], 0%; in experiment [5], 29%; in experiment [6], 38%; in experiment [7], 22%. Moreover, the inhibition of growth at 50 µg/mL in experiment [9] was 0%; in experiment [10], 44%; in experiment [11], 0%; in experiment [12], 0%. For the same compound, the inhibition at 500 µg/mL in experiment [2] was found to be 35%. In experiment [8], this compound gave an inhibition at 100 µg/mL of 13%.

Take `Cc1ccc(N(C(=O)c2nnsc2C)C(C(=O)NC2CCCCC2)c2ccc(O)cc2)cc1F` (configuration not stated): the inhibition of growth at 50 µg/mL in experiment [1] was determined as 45%; in experiment [3], 25%; in experiment [4], 0%; in experiment [5], 36%; in [6] it was 13%; in experiment [7] it was 22%. Besides, the inhibition of growth at 50 µg/mL in experiment [9] stood at 0%; in experiment [10] it was 25%; in experiment [11], 0%; in experiment [12], 14%. For the same compound, in experiment [2], at 500 µg/mL the inhibition was 34%. In [8], this compound showed an inhibition at 100 µg/mL of 9%.

As for `Cc1ccc(N(C(=O)c2nnsc2C)C(C(=O)NC2CCCCC2)c2ccccc2[N+](=O)[O-])cc1F` (configuration not stated), the inhibition of growth at 50 µg/mL in experiment [1] was determined as 27%; in [3] it was 25%; in experiment [4], 0%; in [5] it was 0%; in [6], 0%; in [7], 9%. The inhibition of growth at 50 µg/mL worked out at 0% in [9], 50% in experiment [10], 12% in [11] and 0% in experiment [12]. In addition, in experiment [2], the inhibition at 500 µg/mL came out at 11%. Besides, the inhibition at 100 µg/mL in [8] worked out at 5%.

A word on the inhibition: it is the percentage by which the read-out fell short of the control.
